experiment: Toxicity liver stage against HepG2, at 10uM; assay type: cell-based; parameters: test concentration 10 uM, cell line HepG2-A16-CD81EGFP; conditions: human, HepG2-A16-CD81EGFP cells; read-out: INHIBITION
How it was run: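 Uninfected HepG2-A16-CD81EGFP cells, 3 × 10^3 per well, 1536-well, plated on prespotted compound at 10 μM final, parasite-free screening media added to match infected plates; puromycin 10 μM positive, DMSO 0.5% negative; run in parallel with 48 h PbLuc assay at 37 °C, 5% CO2; viability by CellTiter-Glo luminescence, normalized to controls.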

| Structure (SMILES) | cytotoxicity at 10 µM |
| --- | --- |
| CC(C)c1ccc(CNC(C)c2ccc(S(C)(=O)=O)cc2)cc1 (stereo unspecified) | 13.9% |
| COc1ccc(NC(=O)NCC(O)c2ccc(F)cc2F)c(OC)c1 (stereo unspecified) | 2.79% |
| CCCN1C(=O)[C@@H]2[C@@H](CCN2C(=O)COC)N(Cc2cccs2)C1=O | 0.121% |
| COCC(=O)N1CCN(C(=O)c2cccs2)C[C@H]1C(=O)OC | -0.655% |
| CS(=O)(=O)N1CC[C@H](c2nc3ccc(C(F)(F)F)cc3[nH]2)C1 | 0.0915% |
| Cc1ccc(Cl)cc1NC(=O)Nc1c[nH]c(=O)[nH]c1=O | -7.58% |
| CCOCCNC(=O)[C@@H]1CCCN1c1nccc(Nc2ccccc2)n1 | 2.66% |
| CCCC1CN(CC(C)C)C(=O)c2cccnc2O1 (stereo unspecified) | 3.04% |
| CC(C)(CO)Nc1c(NCc2ccccn2)c(=O)c1=O | 0.122% |
| COc1ccc(NC(=O)c2nc(C)sc2C)cn1 | -2.52% |
| COCC(=O)Nc1cnc(N2CCN(c3ccccc3)CC2)nc1 | -9.87% |
| COc1cc(NC(=O)C2CC(=O)N(c3cccc(F)c3)C2)ncn1 (stereo unspecified) | -1.73% |
| c1coc(CN2CCC3(CC2)COC(COCC2CCOCC2)C3)c1 (stereo unspecified) | 4.67% |
| CS(=O)(=O)N1CCCC12CCCN(C(=O)c1ccno1)C2 (stereo unspecified) | -172% |
| CC(=O)N1CCC2(C1)c1ccccc1S(=O)(=O)N2Cc1ccccc1 (stereo unspecified) | -127% |
| CC1=Nc2c(c(O)nn2C2CCOCC2)C(c2cccnc2)S1 (stereo unspecified) | 5.11% |
| O=C(NCCc1nccs1)C(c1ccccc1)n1cnnn1 (stereo unspecified) | 5.28% |
| CN(C)C(=O)N1CCc2c(CNc3ncccn3)cncc2C1 | -3.55% |
| COCC1CN(C(=O)CNC(C)=O)Cc2ncnn2C1 (stereo unspecified) | -12.4% |
| CCCN1CCN(C(=O)CCn2nc(C(F)(F)F)c(Br)c2C)CC1 | -8.71% |
| O=C(O)c1cnc(N2CCC(O)CC2)nc1COc1cccc(F)c1 | -9.09% |
| CCN(CC)CCNC(=O)c1nn(CC)cc1Cl | 2.58% |
| CCc1noc(C2CCCCN2C(=O)c2ccn(C3CCCC3)n2)n1 (stereo unspecified) | 11.8% |

| Structure (SMILES) | cytotoxicity at 10 µM |
| --- | --- |
| CN(C)CCn1nc(C2CCN(S(=O)(=O)N(C)C)C2)c2cccnc21 (stereo unspecified) | -2.15% |
| O[C@H]1CN(CCCOc2ccccc2F)CC[C@@]12CCCO2 | 3.06% |
| Nc1ncnc2nc(C3CCN(C(=O)Cc4ccccc4)C3)ccc12 (stereo unspecified) | 2.65% |
| CN(C)c1nccnc1C1CCN(c2cnccn2)CC1 | 4.58% |
| Cc1c[nH]c(C2CCCN(Cc3cccc(C(=O)O)c3)C2)n1 (stereo unspecified) | 9.59% |
| CC(=O)N1CC(C(=O)NCCc2ncc(C)s2)C1 | -1.33% |
| CC(C)(C)OC(=O)N[C@@H]1C[C@@H](O)CN(C(=O)c2ccc(F)cc2)C[C@H]1O | 2.57% |
| O=C(CO)N1CCCC(c2cc(C(F)(F)F)[nH]n2)C1 (stereo unspecified) | -5.12% |
| Cc1cncc(C2CCN(C(=O)CCc3ccnn3C)CC2)n1 | -28.8% |
| CC(CN1CCCC1=O)NC(=O)Nc1ccccc1Cn1cccn1 (stereo unspecified) | -1.33% |
| OCCOCCN1CCCC1c1cccc(Cl)c1 (stereo unspecified) | -1.78% |
| N#Cc1ccc(S(=O)(=O)NC(=O)c2ccc3c(c2)COC3)cc1 | 1.39% |
| CC(C)c1cc(NC(=O)Cn2ccc(=O)c3ccccc32)[nH]n1 | -146% |
| COc1ccccc1CNC(=O)C(C)N1CC(n2nc(C)cc2C)C1 (stereo unspecified) | 7.54% |
| CN(Cc1c(F)cccc1Cl)C(=O)Nc1cnn(CC(N)=O)c1 | -6.39% |
| Cc1nc(CC(=O)NS(=O)(=O)c2cccc3cnccc23)cs1 | 5.75% |
| Cc1cc(C)cc(N(CCC#N)C(=O)CN2CCCC2c2cccs2)c1 (stereo unspecified) | -1.61% |
| c1cc(CCN2CCCC2CN2CCCC2)ccn1 (stereo unspecified) | -2.35% |
| Cc1ccnn1-c1ccc(C(=O)N2CCN(c3cnccn3)CC2)cc1 | -2.31% |
| Cc1ccn(-c2ccc(N3CCCN(Cc4ccccc4)CC3)nn2)n1 | 9.31% |
| O=C(c1cccnc1-n1cncn1)N1CCC(Nc2ccccc2)CC1 | 7.1% |
| CN(CCc1cccs1)C(=O)Nc1cnn(CC2CCCO2)c1 (stereo unspecified) | -2.66% |
| Cc1nc(CC(=O)N2CCOC(c3nc(C(C)(C)C)n[nH]3)C2)cs1 (stereo unspecified) | 4.06% |

| Structure (SMILES) | cytotoxicity at 10 µM |
| --- | --- |
| Cc1nccn1-c1cc(CNC(=O)c2ccnc(N(C)C)c2)ccn1 | 2.32% |
| COc1cccc(CCNC(=O)NC(C)C)c1O | 2.27% |
| c1ccc(NCc2ccc(Cn3ccnc3)cc2)nc1 | 70.9% |
| CCC(NC(=O)NCc1cccc(N(C)C)n1)c1ccccc1OC (stereo unspecified) | 29.1% |
| COCCN1CCN(CC(=O)N(C)Cc2cccc(F)c2)CC1C (stereo unspecified) | -151% |
| Cc1nnc(N2CCCC2)c(C(N)=O)c1C | 7.19% |
| CC(CO)CNC(=O)c1cc2cccc(F)c2o1 (stereo unspecified) | 8.13% |
| NC(=O)CN(C(=O)C1Cc2cc(Cl)ccc2O1)C1CCCC1 (stereo unspecified) | 10.1% |
| Cc1cc(NC(=O)N(Cc2ccc(C#N)cc2)C(C)C)no1 | -17% |
| CN(Cc1nnc(C2CC2)n1C)S(=O)(=O)c1ccccc1C#N | 14.9% |
| CCn1cc(CNC2CCN(c3c(F)cccc3F)C2)cn1 (stereo unspecified) | -2.93% |
| CCc1nsc(NC2CCOC3(CCCC3)C2)n1 (stereo unspecified) | 13% |
| CCOc1ccc(C#N)cc1NC(=O)N1CCC(N2CCCC2)C1 (stereo unspecified) | -7.35% |
| CC(C)c1nnc2n1CCN(C(=O)c1ccc3c(c1)COC3)C2 | -6.22% |
| O=C(NCCc1nnc2n1CCCCC2)N1CCC2(CCOC2)C1 (stereo unspecified) | 4.18% |
| CC(C)n1c(C2CCCN(CCS(C)(=O)=O)C2)nc2ccccc21 (stereo unspecified) | -10.4% |
| NC(=O)C1CCN(Cn2nc(-c3ccc(F)cc3)oc2=O)CC1 | -19.6% |
| CC(=O)N1C[C@@H]2CN(S(=O)(=O)C3CC3)CCO[C@@H]2C1 | -107% |
| O=C(O)c1cn(CC2CCCN(c3cnc4ccccc4n3)C2)nn1 (stereo unspecified) | 1.57% |
| CC(C)NC(=O)[C@@H]1C[C@@H](N)CN1C(=O)CCSCc1ccc(F)cc1 | -3.43% |
| COc1ccc(CCN2CC(c3nc(CSC)no3)CCC2=O)cc1 (stereo unspecified) | 3.11% |
| Cc1cccc(CN2CCN(c3nc(CO)cs3)CC2)c1 | -11.6% |
| Cn1cccc1C(=O)N1CCCn2nc(CCC(=O)NC3CC3)cc2C1 | 5.45% |

| Structure (SMILES) | cytotoxicity at 10 µM |
| --- | --- |
| O=C(Cn1ncc(N2CCCC2)cc1=O)Nc1ccc2nccnc2c1 | 1.83% |
| Cn1cnnc1SCC(=O)NC1CC(=O)N(CCc2cccc(Cl)c2)C1 (stereo unspecified) | 2.3% |
| Cc1n[nH]c(C)c1CCN(C)C(=O)c1ccc(CCC(C)(C)O)cc1 | 6.15% |
| O=C(NCc1cnn2cccnc12)C1CC2(CCNCC2)CN1 (stereo unspecified) | -8.32% |
| O=C(CCNC(=O)c1ccccc1F)NCCNc1cccnc1 | -7.55% |
| O=C(c1ccc(Cl)cc1F)N1CCC(Cn2cc(CO)nn2)CC1 | -1.36% |
| CN1CCN(C[C@@H]2CN(C(=O)CC3CCCCC3)C[C@@H]2CO)CC1 | -8.76% |
| COCc1ccc(C(=O)N2CCC(c3nccn3CC3CC3)CC2)o1 | -2.81% |
| CC(C)(C)N1CC(C(=O)N2CCN(CCn3cncn3)CC2)CC1=O (stereo unspecified) | -5.14% |
| C[C@@H]1CN(S(=O)(=O)N2CCCCCC2)C[C@@]1(O)C1CCC1 | 17.6% |
| COc1ccc2c(=O)n(CC3CC3)ccc2c1OC | 12.8% |
| COCCN1CCC(CN(CC2CCCO2)C(=O)CCC(F)(F)F)CC1 (stereo unspecified) | 2.13% |
| Cc1cc(C)c2ncn(CCC(C)O)c(=O)c2c1 (stereo unspecified) | 2.1% |
| CC(=O)N1CCC(NCc2cccnc2N(C)Cc2ccccc2)CC1 | -14.1% |
| CN(CC(=O)N1CCC(Cc2cccc(C(N)=O)c2)C1)C1CCCC1 (stereo unspecified) | -7.92% |
| CCn1cc(S(=O)(=O)NC2CCCN(CCCc3ccccc3)C2)cn1 (stereo unspecified) | 8.08% |
| CCn1c(CN(C)C)nnc1C1CCN(Cc2ccccc2)CC1 | -11.6% |
| Cc1ccc(C(NC(=O)CC2CCN(C(C)C)CC2)C(=O)O)cc1 (stereo unspecified) | -9.99% |
| CCN(c1ccc(C(=O)N2CCCC2)cc1)S(=O)(=O)CC | -9.75% |
| CCOC(=O)CCNC(=O)c1nc(OCC)ccc1Cl | -7.6% |
| NC(=O)c1cnn2c1NCC(CNCCCc1ccccc1)C2 (stereo unspecified) | -9.24% |
| COCCN1CCN(Cc2cccc(OCC(N)=O)c2)CC1C (stereo unspecified) | 2.43% |
| CCCn1nc2c(cc1=O)CN(CCCN1CCCC1=O)CC2 | -6.49% |

| Structure (SMILES) | cytotoxicity at 10 µM |
| --- | --- |
| c1cc(CN2CCN(Cc3cscn3)CC2)cs1 | 2.45% |
| Cc1nc2cc(-c3nccn3C)nn2c(N2CCCC(O)C2)c1C (stereo unspecified) | 2.92% |
| c1cncc(CNc2cncc(C3CCCN3)n2)c1 (stereo unspecified) | 9.93% |
| c1cncc(CNCc2cccs2)c1 | 10.1% |
| NC(=O)CCc1cccc(C2CCNCC2)n1 | -3.28% |
| O=C(C[C@@H]1COC[C@H]2CN(C(=O)c3ccccn3)C[C@@H]12)N1CCCC1 | -104% |
| O=C(Cc1ccccc1)N1CCC2(CC1)COCCN2CC1CC1 | -78.5% |
| CCOC(=O)[C@]12CCCN(Cc3ccco3)C[C@H]1CN(S(C)(=O)=O)C2 | 6.86% |
| c1cncc(CN2CCc3ncnc(C4CC4)c3CC2)c1 | -129% |
| CC(=O)N1CCCC2(CCC(=O)N2Cc2cccnc2)C1 (stereo unspecified) | 7.59% |
| Cc1ccc(CN2CCC[C@]3(C(=O)O)CN(C)C[C@@H]3C2)s1 | -106% |
| Cc1ccc(CN2C[C@@H]3COC[C@H](NS(C)(=O)=O)[C@@H]3C2)o1 | 0.415% |
| Clc1ccccc1CN1CCc2nc(C3CCCNC3)ncc2C1 (stereo unspecified) | -19.7% |
| CN(C)CCN1CCO[C@H]2CN(C(=O)c3ccsc3)C[C@H]21 | 3% |
| COc1ncccc1C(=O)N1CC[C@]2(C[C@@H](Oc3cccnc3)CO2)C1 | 4.43% |
| Cc1cccc(CN2CCc3ncnc(C)c3CC2)n1 | -17.4% |
| COCCN1CCC2(COCc3cnc(-c4ccccc4)nc32)C1 (stereo unspecified) | -111% |
| O=C(N[C@@H]1CN(Cc2ccccc2)C[C@@H]2CCCO[C@@H]21)C1CC1 | -6.12% |
| CN(C)C(=O)N1C[C@H]2CC[C@@H](C1)N(C(=O)CCCn1cncn1)C2 | -12.2% |

From ChEMBL document CHEMBL4513216, “Probing the Open Global Health Chemical Diversity Library for Multistage-Active Starting Points for Next-Generation Antimalarials” (ACS Infect Dis, 2020)
